Active and inactive are the calls of the source. No cut-off for these calls is given here.
What was measured:
[1] = biological target: T1, RNA cytidine acetyltransferase (Homo sapiens) (UniProt Q9H0A0); assay: Binding affinity to recombinant NAT10 acetyltransferase domain (494 to 753 residues) (unknown origin) by isothermal titration calorimetry
T1 sequence (whole entry): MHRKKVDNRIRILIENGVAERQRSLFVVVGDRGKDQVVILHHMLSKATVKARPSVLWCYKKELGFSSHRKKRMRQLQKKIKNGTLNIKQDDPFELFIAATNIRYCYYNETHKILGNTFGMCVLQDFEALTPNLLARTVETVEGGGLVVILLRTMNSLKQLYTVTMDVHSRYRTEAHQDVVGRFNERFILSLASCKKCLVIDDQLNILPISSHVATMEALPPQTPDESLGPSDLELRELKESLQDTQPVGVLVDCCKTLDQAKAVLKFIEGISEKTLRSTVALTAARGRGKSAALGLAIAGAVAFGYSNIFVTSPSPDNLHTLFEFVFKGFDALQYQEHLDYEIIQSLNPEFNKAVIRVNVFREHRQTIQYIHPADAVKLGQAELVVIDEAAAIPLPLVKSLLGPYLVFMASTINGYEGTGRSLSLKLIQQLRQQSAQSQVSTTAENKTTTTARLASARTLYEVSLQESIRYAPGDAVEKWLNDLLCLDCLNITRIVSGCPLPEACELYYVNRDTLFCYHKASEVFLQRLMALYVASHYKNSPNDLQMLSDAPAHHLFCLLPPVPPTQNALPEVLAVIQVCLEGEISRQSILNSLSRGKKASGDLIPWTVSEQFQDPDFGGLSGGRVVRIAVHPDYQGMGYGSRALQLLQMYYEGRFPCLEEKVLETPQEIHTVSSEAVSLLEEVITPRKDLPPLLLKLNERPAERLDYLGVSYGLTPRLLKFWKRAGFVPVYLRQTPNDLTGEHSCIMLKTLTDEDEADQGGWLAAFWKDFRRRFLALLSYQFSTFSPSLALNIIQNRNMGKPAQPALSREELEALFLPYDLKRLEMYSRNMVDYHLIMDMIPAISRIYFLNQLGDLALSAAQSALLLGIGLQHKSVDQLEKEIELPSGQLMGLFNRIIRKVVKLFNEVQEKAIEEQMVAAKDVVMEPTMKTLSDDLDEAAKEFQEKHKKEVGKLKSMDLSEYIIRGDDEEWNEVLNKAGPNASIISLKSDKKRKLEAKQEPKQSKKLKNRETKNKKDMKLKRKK
In short: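 Recombinant NAT10 acetyltransferase domain (residues 494–753) titrated with acetyl-CoA or remodelin by isothermal titration calorimetry.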

[2] = biological target: T1, RNA cytidine acetyltransferase (Homo sapiens); assay: Stabilization of full length recombinant NAT10 (unknown origin) by DSLS based analysis
In short: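 Full-length recombinant NAT10 thermal stability measured by differential static light scattering with ATP, acetyl-CoA or remodelin added.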

[3] = Stability of the compound in DMSO-d6 solution assessed as discoloration to dark brown colour in presence of light; type: physicochemical
In short: (§1)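 Remodelin solutions followed over time: in aqueous buffer kept from light for 7 days; in DMSO monitored for darkening colour and new aromatic NMR resonances.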

K562 [4] = assay: Covalent protein binding in human K562 cells by rhodamine azide based fluorescence analysis; type: functional, cell-based; details: dose 10-100 µM
In short: (§2)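 K562 cancer cell lysates incubated with clickable probes across a dose range (down to 10 μM), then click-labelled with rhodamine azide to visualise proteome labelling; competition run with remodelin added.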

K562 [5] = assay: Covalent protein binding in human K562 cells at 10 to 100 uM in presence of remodelin by rhodamine azide based fluorescence analysis; type: functional, cell-based; details: dose 10-100 µM; in short: as §2
[6] = Stability of the light-protected compound in aqueous buffer measured for 7 days; type: physicochemical; details: 168 h, time 7 day; in short: as §1
[7] = biological target: T1, RNA cytidine acetyltransferase (Homo sapiens); assay: Inhibition of NAT10-catalyzed RNA cytidine acetylation in human HeLa cells assessed as decrease in ac4C at helix 45 of 18S rRNA at 50 uM after 48 hrs by nucleotide resolution sequencing analysis; type: cell-based
In short: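 Helix 45 of 18S rRNA (C1842) read by nucleotide-resolution ac4C sequencing after 50 μM remodelin for 48 h; C→T change at the site scored as ac4C present, no mutation as loss; NAT10 KD as comparator.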

[8] = Redox activity of the compound assessed as H2O2 producion at 250 uM by horseradish peroxidase-phenol red counter screen based assay; type: physicochemical
[9] = Stability of the compound in DMSO-d6 solution assessed as drug degradation measured after 24 hrs by NMR analysis; type: physicochemical
[10] = Thiol reactivity with CoA at 1 to 50 uM measured after 30 mins by DACM thiol consumption assay; type: ADME; details: 0.5 h, dose 1-50 µM
Tubulin (Homo sapiens) = Tubulin (Homo sapiens) (UniProt P68371+Q9H4B7+P0DPH7+P68366+Q13509+Q71U36+P04350+Q3ZCM7+P07437+P68363+Q9BQE3+Q6PEY2+Q13885+Q9BVA1+Q9BUF5); assay: Induction of tubulin acetylation in human HEK293T cells at 10 to 50 uM measured after 48 hrs by western blot analysis; type: cell-based; details: dose 10-50 µM
[11] = biological target: T1, RNA cytidine acetyltransferase (Homo sapiens); assay: Inhibition of NAT10-catalyzed RNA cytidine acetylation in human HeLa cells assessed as decrease in ac4C at helix 45 of 18S rRNA at 50 uM after 4 days by UV-HPLC analysis; type: cell-based; details: time 4.0 day
In short: (§3)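 Helix 34 and helix 45 ac4C of 18S rRNA analysed […] by UV-HPLC after cells were treated with remodelin at 50 μM for 4 d; NAT10 KD cells served as comparator.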

[12] = biological target: T1, RNA cytidine acetyltransferase (Homo sapiens); assay: Inhibition of NAT10-catalyzed RNA cytidine acetylation in human HeLa cells assessed as decrease in ac4C level at 50 uM after 48 hrs by Northern blot assay; type: cell-based
In short: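 Following 48 h remodelin treatment, RNA probed by dot blot or Northern blot with an anti-ac4C antibody.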

[13] = Redox activity of the compound assessed as H2O2 production at 250 uM in presence of DTT by horseradish peroxidase-phenol red counter screen based assay; type: physicochemical
[14] = biological target: T1, RNA cytidine acetyltransferase (Homo sapiens); assay: Inhibition of NAT10-catalyzed RNA cytidine acetylation in human HeLa cells assessed as decrease in ac4C level at 10 to 50 uM after 24 to 48 hrs by dot blot assay; type: cell-based; details: dose 10-50 µM, time 24-48 hrs
[15] = biological target: T1, RNA cytidine acetyltransferase (Homo sapiens); assay: Inhibition of NAT10-catalyzed RNA cytidine acetylation in human HeLa cells assessed as decrease in ac4C at helix 34 of 18S rRNA at 50 uM after 4 days by UV-HPLC analysis; type: cell-based; details: time 4.0 day; in short: as §3
[16] = Thiol-reactivity using La antigen containing reactive cysteine C232 and C245 in presence of DTT by ALARM NMR analysis; type: ADME
[17] = Aggregation property of the compound assessed as detergent sensitive inhibition of beta-lactamase AmpC at 33 to 100 uM; type: physicochemical; details: dose 33-100 µM
[18] = biological target: T1, RNA cytidine acetyltransferase (Homo sapiens); assay: Inhibition of NAT10-catalyzed RNA cytidine acetylation in human HeLa cells assessed as decrease in ac4C level at 10 to 50 uM after 48 hrs by LC-MS assay; type: cell-based; details: dose 10-50 µM
In short: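 Wild-type cells treated with remodelin for 48 h; RNA ac4C levels quantified by LC-MS, with CRISPR-Cas9 NAT10 disruption as comparator.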

[19] = Aggregation property of peptides assessed as colloidal aggregate formation at 25 uM by dynamic light scattering analysis; type: physicochemical

For `CC(=O)SCCNC(=O)CCNC(=O)[C@H](O)C(C)(C)COP(=O)(O)OP(=O)(O)OC[C@H]1O[C@@H](n2cnc3c(N)ncnc32)[C@H](O)[C@@H]1OP(=O)(O)O`, the Activity [1] was “Active” and the Activity [2] was “Active”.

For `C#CCNC(=O)c1ccc(-c2csc(NN=C3CCCC3)n2)cc1`, the Stabilty [3] was “Unstable”, the Activity (K562 [4]) was “Dose-dependent effect” and the Activity (K562 [5]) was “inactive”.

For `C#CCN(N=C1CCCC1)c1nc(-c2ccc(Cl)cc2)cs1`, the Activity (K562 [4]) was “Dose-dependent effect”.

In the case of `N#Cc1ccc(-c2csc(NN=C3CCCC3)n2)cc1`, the Stabilty [3] was “Unstable”, the Stabilty [6] was “Stable” and the inhibition [7] was “inactive”. The Activity [1] was “inactive”, the Activity [8] was “Not Active” and the Stabilty [9] was “Unstable”. For the same compound, the Activity [10] was “Not Active”, the Activity (Tubulin (Homo sapiens)) was “inactive” and the inhibition [11] was “inactive”. The inhibition [12] was “inactive”, the Activity [2] was “inactive” and the Activity [13] was “Not Active”. For the same compound, the inhibition [14] was “inactive”, the inhibition [15] was “inactive” and the Activity [16] was “Active”. For the same compound, the Activity [17] was “Not Active”, the inhibition [18] was “inactive” and the Activity [19] was “Active”.

In the case of `Nc1ncnc2c1ncn2[C@@H]1O[C@H](COP(=O)(O)OP(=O)(O)OP(=O)(O)O)[C@@H](O)[C@H]1O`, the Activity [2] was “Active”.

Source: ChEMBL document CHEMBL4732272, “Remodelin Is a Cryptic Assay Interference Chemotype That Does Not Inhibit NAT10-Dependent Cytidine Acetylation” (ACS Med Chem Lett, 2021)
